Experimental data of several laboratories.
Protocols differ between the studies behind these lines.
Cell line: NCI-H226
Effect on: cell growth or viability

COc1cc([C@@H]2c3cc4c(cc3[C@@H](O[C@@H]3O[C@@H]5CO[C@@H](C)O[C@H]5[C@H](O)[C@H]3O)[C@H]3COC(=O)[C@H]23)OCO4)cc(OC)c1O gave an IC50 of 0.39 µM (MTT; 72 h).
For CCCc1n(Cc2ccc3ccccc3n2)cc[n+]1Cc1ccc2ccccc2n1, the TGI was 34.8 µM (SRB).
For O=c1[nH]cc(S(=O)(=O)Nc2cccc(-c3nnc(-c4cccc(Cl)c4)o3)c2)c(=O)[nH]1, the IC50 was 7.7 µM (MTT; 24 h).
For CCc1n(Cc2ccc3ccccc3n2)cc[n+]1Cc1ccc2ccccc2c1, the TGI was 4.87 µM (SRB).
With COc1cc(-c2ccc(-c3ccc(C(=N)N)nc3)s2)cc(OC)c1OC the GI50 was 10.8 µM (SRB).
O=C1NC(=NCc2cccs2)S/C1=C\c1ccc2ncccc2c1 gave an IC50 of over 10 µM.
For S=C([S][Au-][P+](CCCCCC[P+]([Au-][S]C(=S)n1cccn1)(c1ccccc1)c1ccccc1)(c1ccccc1)c1ccccc1)n1cccn1, the GI50 was 6.63 µM (SRB).
With COc1ccc(C(=O)/C=C/c2cccc(Br)c2)cc1S(N)(=O)=O the inhibition was 83% (SRB; 10 µM).
The IC50 of CCCCC[C@H](O)CC(=O)CCc1ccc(O)c(OC)c1 is reported as 145 µM (SRB).
COc1ccccc1/C=C/C(=O)c1ccc(OC)c(S(N)(=O)=O)c1 has a GI50 of 4 µM (SRB; 48 h).
For CCCc1n(Cc2ccc3ccccc3n2)cc[n+]1Cc1ccc2ccccc2c1, the TGI was 7.6 µM (SRB).
COc1ccc(C(=O)/C=C/c2ccc(Cl)c(Cl)c2)cc1S(N)(=O)=O gave a GI50 of 3 µM (SRB; 48 h).
CCc1n(Cc2ccc3ccccc3n2)cc[n+]1Cc1ccc2ccccc2n1 has a TGI of 30.8 µM (SRB).
The inhibition of COc1ccc(C(=O)/C=C/c2cc3c(cc2Br)OCO3)cc1S(N)(=O)=O is reported as 87% (SRB; 10 µM).
CCCCC/C=C/C(=O)CCc1ccc(O)c(OC)c1 has an IC50 of 18 µM (SRB).
With COc1ccc(C(=O)/C=C/c2cccc3ccccc23)cc1S(N)(=O)=O the GI50 was 3.1 µM (SRB; 48 h).
COc1cccc(Oc2ccccc2NC(=O)CNC(=O)c2cccc3ccccc23)c1 has a GI50 of 2.51 µM (SRB; 48 h).
